Numbered stars: 1 amine (or outer) side, 2 acyl side, 3 side chain; on linkers, the order of the positions; unused ones are H or OH. Bridge positions count the residues as written; N and C are the ends. Square brackets hold non-standard residues; d marks the D form. Peptide text beside a SMILES is read from it. * marks the point of attachment. hTyr(3S-OH,4S-OH,3'-OSO3H) = N[C@H](C(=O)O)[C@H](O)[C@@H](O)c1ccc(O)c(OS(=O)(=O)O)c1; Orn(4R-OH,5R-OH) = O=C([C@H](C[C@@H](O)[C@@H](O)N[*:3])N[*:1])[*:2]; Pro(3S-OH,4S-Me) = C[C@H]1CN[C@H](C(=O)O)[C@H]1O; X1 = CCCCCOc1ccc(-c2cc(-c3ccc(C(=O)*)cc3)no2)cc1; Gln(3R-OH) = NC(=O)C[C@@H](O)[C@H](N)C(=O)O; Hyp = O=C(O)[C@@H]1C[C@@H](O)CN1
Tests used:
[1] = AUC ( 0 to 24 hrs) in Alveolar macrophage cells of healthy human at 150 mg, iv […]; format: ADME, organism-based; set-up: time < 24 hr, dose 150 mg, route intravenous
How it was run: (§1)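 Steady-state ELF and alveolar-cell concentrations were derived by urea dilution from BAL, with one bronchoscopy per subject at 4, 12 or 24 h after the third 150 mg IV dose (five subjects per time). A composite AUC over 0–24 h was calculated across subjects by the trapezoidal rule.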

[2] = Half life in healthy human plasma at 150 mg, iv […]; format: ADME, organism-based
How it was run: (§2)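 Fifteen healthy adults received micafungin 150 mg IV, infused over 1 h every 24 h, for three doses. Blood was drawn before the third dose, at end of infusion (1 h), and 4, 12 and 24 h after the third dose. Plasma levels were measured by validated HPLC (linear 0.05–25.0 μg/ml). Parameters came from noncompartmental analysis over the 24-h dosing interval.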

[3] = test system: Plasma; experiment: Plasma concentration in healthy human at 150 mg, iv […] measured before third dose; format: ADME, organism-based; conditions: in vivo
How it was run: (§3)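 Healthy volunteers (n=15) were given 150 mg micafungin IV over 1 h every 24 h for three doses. Plasma was sampled before and after the third dose (0, 1, 4, 12, 24 h). Quantitation used modified, validated HPLC with a standard curve linear over 0.05–25.0 μg/ml. Interday CV was ≤11.3% and intraday CV <18%.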

[4] = test system: Plasma; experiment: Plasma protein binding in healthy human; format: ADME, cell-free
[5] = Drug concentration in Alveolar macrophage cells of healthy human at 150 mg, iv […] measured after 4 hrs of third postdose by urea dilution method; format: ADME, organism-based; conditions: read-out: Drug uptake
How it was run: (§4)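 The first aspirate was discarded and the rest pooled. Cells were pelleted and lysed. Drug in BAL fluid and pellet was measured by HPLC. Urea in BAL and plasma was measured by colorimetric enzymatic assay. ELF and alveolar-cell levels were derived by urea dilution.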

[6] = Clearance at steady state in healthy human plasma at 150 mg, iv […]; format: ADME, organism-based; how it was run: as §2
[7] = Penetration ratio, ratio of AUC for alveolar macrophage cells of healthy human to AUC for human plasma; format: ADME, cell-based; conditions: read-out: Ratio AUC
How it was run: (§5)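 Penetration was expressed as composite AUC0-24 in ELF or alveolar cells (urea-dilution-corrected BAL data, trapezoidal rule) divided by plasma AUC0-24 (noncompartmental). Subjects received 150 mg IV daily for three doses.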

[8] = Plasma concentration in healthy human at 150 mg, iv […] measured after 24 hrs of third postdose; format: ADME, organism-based; how it was run: as §3
[9] = Drug concentration in Alveolar macrophage cells of healthy human at 150 mg, iv […] measured after 12 hrs of third postdose by urea dilution method; format: ADME, organism-based; conditions: read-out: Drug uptake; how it was run: as §4
[10] = AUC ( 0 to 24 hrs) in healthy human epithelial lining fluid at 150 mg, iv […]; format: ADME, organism-based; set-up: dose 150 mg, time < 24 hr, route intravenous; how it was run: as §1
[11] = Volume of distribution in healthy human plasma at 150 mg, iv […]; format: ADME, organism-based; how it was run: as §2
[12] = Drug concentration in Alveolar macrophage cells of healthy human at 150 mg, iv […] measured after 24 hrs of third postdose by urea dilution method; format: ADME, organism-based; conditions: read-out: Drug uptake; how it was run: as §4
[13] = Penetration ratio, ratio of AUC for human epithelial lining fluid to AUC for human plasma; format: ADME; conditions: read-out: Ratio AUC; how it was run: as §5
[14] = Drug concentration in healthy human plasma at 150 mg, iv QD measured after 12 hrs of third postdose by high-pressure liquid chromatography method; conditions: read-out: Drug uptake
[15] = test system: Aspergillus fumigatus; experiment: Antimicrobial activity against non-germinated Aspergillus fumigatus conidia; format: functional; conditions: read-out: MEC
[16] = Drug concentration in healthy human plasma at 150 mg, iv QD measured after 4 hrs of third postdose by high-pressure liquid chromatography method; conditions: read-out: Drug uptake
[17] = Drug concentration in healthy human epithelial lining fluid at 150 mg, iv QD measured after 4 hrs of third postdose by urea dilution method; conditions: read-out: Drug uptake
[18] = Drug concentration in healthy human plasma at 150 mg, iv QD measured after 24 hrs of third postdose by high-pressure liquid chromatography method; conditions: read-out: Drug uptake
[19] = AUC ( 0 to 24 hrs) in healthy human plasma at 150 mg, […]; format: ADME, organism-based; set-up: dose 150 mg, time < 24 hr, route intravenous; conditions: iv; how it was run: as §2
[20] = Drug concentration in healthy human epithelial lining fluid at 150 mg, iv QD measured after 12 hrs of third postdose by urea dilution method; conditions: read-out: Drug uptake
[21] = Cmax in healthy human plasma at 150 mg, iv […]; format: ADME, organism-based; set-up: dose 150 mg, route intravenous; how it was run: as §2
[22] = Drug concentration in healthy human epithelial lining fluid at 150 mg, iv […] measured after 24 hrs of third postdose by urea dilution method; format: ADME, organism-based; conditions: read-out: Drug uptake; how it was run: as §4
[23] = test system: Aspergillus fumigatus; experiment: Antimicrobial activity against germinated Aspergillus fumigatus conidia; format: functional; conditions: read-out: MEC
[24] = Ratio of Cmax to MEC for Aspergillus; format: functional

SMILES: CCCCCOc1ccc(-c2cc(-c3ccc(C(=O)N[C@H]4C[C@@H](O)[C@@H](O)NC(=O)[C@@H]5[C@@H](O)[C@@H](C)CN5C(=O)[C@H]([C@H](O)CC(N)=O)NC(=O)[C@H]([C@H](O)[C@@H](O)c5ccc(O)c(OS(=O)(=O)O)c5)NC(=O)[C@@H]5C[C@@H](O)CN5C(=O)[C@H]([C@@H](C)O)NC4=O)cc3)no2)cc1 [MICAFUNGIN] (X1-[Orn(4R-OH,5R-OH)]T[Hyp][hTyr(3S-OH,4S-OH,3'-OSO3H)][Gln(3R-OH)][Pro(3S-OH,4S-Me)]; lactam 1-C)
- AUC at 24 h [1]: 234 µg·h/mL
- half-life [2]: 14.7 h
- Cp [3]: 4.28 µg/mL
- PPB [4]: 99%
- concentration at 4 h [5]: 10.4 µg/mL
- clearance [6]: 11.7 mL/min
- Kp [7]: 106
- concentration at 24 h [8]: 4.67 µg/mL
- concentration at 12 h [9]: 8.4 µg/mL
- AUC at 24 h [10]: 10.2 µg·h/mL
- Vd [11]: 15 L
- concentration at 24 h [12]: 14.6 µg/mL
- Kp [13]: 5
- concentration at 12 h [14]: 7.4 µg/mL
- minimal effective concentration [15]: 0.06 µg/mL
- concentration at 4 h [16]: 14.8 µg/mL
- concentration at 4 h [17]: 0.52 µg/mL
- concentration at 24 h [18]: 4.8 µg/mL
- AUC at 24 h [19]: 220 µg·h/mL
- concentration at 12 h [20]: 0.44 µg/mL
- Cmax [21]: 19.1 µg/mL
- concentration at 24 h [22]: 0.43 µg/mL
- minimal effective concentration [23]: 0.25 µg/mL
- Ratio [24]: 10

— ChEMBL document CHEMBL1629659, “Bronchopulmonary disposition of micafungin in healthy adult volunteers” (Antimicrob Agents Chemother, 2009)
